The source made the active and inactive calls.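 Rule for the calls, unless noted: active = viability at or under a set limit in both replicates, limit being median viability minus 3 SD (cut at about 48% in these data, passing the limit was not always enough); inconclusive = at or under the limit in just one replicate; inactive = at or above the limit in both replicates.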
Key:
[1] = reducers of endogenous Her2 protein level, primary screen, SKBR3 breast tumor cells, AlphaScreen, ATP viability (AID 461;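 active = Her2 level under about 52% in both replicate screens, with viability over 70% of control, limit read from the data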;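 for Her2 level: lower value means less Her2 protein in the cells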;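 for viability: percent of carrier control wells set as 100% viability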); conditions: 18-24 h, measured here: SKBR3 viability, ATP luminescence, at 10 µM
[2] = molecular target: Receptor tyrosine-protein kinase erbB-2 (Homo sapiens) (UniProt P04626); test: as above; conditions: 18-24 h, at 10 µM, stronger effect = lower value
[3] = SK-BR-3 cell growth inhibitors, pilot screen, 24 h, human (AID 572;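 active = viability at or below 10% of carrier control in both of two separate runs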;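 note: compound exposure lasted between 18 and 24 h rather than exactly 24 h; 100% = carrier-treated control wells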); conditions: SK-BR-3 viability, CellTiter-Glo luminescence, at 10 µM, stronger effect = lower value
[4] = HUVEC growth inhibition – cell-based, human, primary screen (AID 575;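 active = viability at or below 30% in both replicate assays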;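 note: 100% = median of untreated cell wells with 0.1% DMSO on each plate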); conditions: HUVEC proliferation, CellTiter-Glo luminescence, 72 h; at 10 µM; stronger effect = lower value
In short: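 Test system: primary human umbilical vein endothelial cells. Quantity: 1250 cells/well. Compound: single 10 µM dose, 0.1% DMSO, from 5x medium stock. Timing: 72 h treatment at 37 °C. Detection: ATP-based CellTiter-Glo luminescent read. Benchmarks: vehicle and MePR control wells. Format: 384-well plates coated with collagen.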

[5] = growth inhibitors of H69AR lung tumor, primary screen, human, duplicate replicates (AID 580); conditions: H69AR lung tumor cells viability, ATP luminescence, 72 h; at 10 µM; stronger effect = lower value;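 note: 100% = mean luminescence of untreated wells and 0% = no signal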
[6] = reversal of MRP1-mediated doxorubicin resistance, pilot screen, H69AR cells, doxorubicin co-treatment (AID 601;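 active = viability loss from added drug above about 55%, and viability with drug at most 40%, in both replicates, limit read from the data, passing the limit was not always enough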); conditions: CellTiter-Glo, 72 h, at 10 µM; for differential viability (reversal): stronger effect = higher value
[7] = 384-well plate pilot, post-Golgi transport modulator project, inhibition of yeast transport mutant growth (AID 636; in the data active = inhibition above about 31%); conditions: absorbance 615 nm, about 18 h, stronger effect = higher value
[8] = growth suppression of yeast trafficking mutant, preliminary HTS, modulators of trafficking downstream of Golgi apparatus project, 1536-format plate, OD 615 nm (AID 637; in the data active = inhibition above about 30%); conditions: yeast transport mutant growth, absorbance 615 nm, 18 h; stronger effect = higher value
[9] = H69AR cells + 2 uM doxorubicin, measured here: viability with 2 uM doxorubicin, stronger effect = lower value
[10] = H69AR cells, compound alone cytotoxicity

Chain of Receptor tyrosine-protein kinase erbB-2 (Homo sapiens) (P04626 whole entry, looked up): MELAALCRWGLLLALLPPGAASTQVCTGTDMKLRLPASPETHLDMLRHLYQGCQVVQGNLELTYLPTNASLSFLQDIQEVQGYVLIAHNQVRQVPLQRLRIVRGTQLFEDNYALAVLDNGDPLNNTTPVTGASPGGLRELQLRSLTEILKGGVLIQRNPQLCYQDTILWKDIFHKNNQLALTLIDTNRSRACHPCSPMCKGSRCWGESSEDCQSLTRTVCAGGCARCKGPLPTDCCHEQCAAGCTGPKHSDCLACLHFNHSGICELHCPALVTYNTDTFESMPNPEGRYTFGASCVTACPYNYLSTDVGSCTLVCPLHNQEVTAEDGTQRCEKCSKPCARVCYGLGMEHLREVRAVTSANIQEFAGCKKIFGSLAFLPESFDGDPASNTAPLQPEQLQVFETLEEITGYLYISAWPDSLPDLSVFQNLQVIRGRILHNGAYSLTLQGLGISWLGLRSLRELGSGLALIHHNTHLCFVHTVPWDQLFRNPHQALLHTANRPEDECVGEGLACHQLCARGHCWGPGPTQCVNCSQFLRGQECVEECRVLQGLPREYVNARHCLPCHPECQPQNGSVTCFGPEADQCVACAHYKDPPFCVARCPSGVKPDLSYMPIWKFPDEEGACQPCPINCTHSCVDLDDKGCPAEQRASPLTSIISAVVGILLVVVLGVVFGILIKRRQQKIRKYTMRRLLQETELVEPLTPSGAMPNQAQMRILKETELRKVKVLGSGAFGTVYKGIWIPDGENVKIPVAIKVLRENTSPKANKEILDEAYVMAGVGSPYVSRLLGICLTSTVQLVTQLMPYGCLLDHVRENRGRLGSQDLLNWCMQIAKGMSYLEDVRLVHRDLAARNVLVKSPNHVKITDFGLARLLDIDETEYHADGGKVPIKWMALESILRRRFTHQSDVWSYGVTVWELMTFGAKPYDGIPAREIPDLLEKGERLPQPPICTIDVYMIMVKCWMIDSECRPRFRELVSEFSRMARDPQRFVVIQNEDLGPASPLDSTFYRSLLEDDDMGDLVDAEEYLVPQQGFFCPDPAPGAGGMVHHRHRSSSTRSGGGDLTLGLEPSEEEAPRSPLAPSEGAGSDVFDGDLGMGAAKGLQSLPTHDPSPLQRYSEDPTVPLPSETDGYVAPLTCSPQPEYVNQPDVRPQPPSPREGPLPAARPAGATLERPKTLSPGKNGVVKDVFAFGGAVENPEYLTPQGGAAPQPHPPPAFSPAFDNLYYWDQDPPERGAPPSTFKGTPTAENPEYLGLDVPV

Row | Compound | viability [1] | Her2 level [2] | viability [3] | viability [4] | viability [5] | differential viability (reversal) ([6]; H69AR cells + 2 uM doxorubicin) | viability [6, 9] | viability [6, 10] | inhibition [7] | inhibition [8]
1 | O=C(Oc1cccc2cccnc12)c1cccc(-n2cnnn2)c1 | 104% | 82% (inactive) | 104% (inactive) | 60.3% (inactive) | 91.9% (inactive) | 15.1% (inactive) | 76.8% | 91.9% | -2.53% (inactive) | 5.97% (inactive)
2 | Cn1c(-c2ccccc2)c(CCO)c2ccccc21 | 97% | 78.5% (inactive) | 97% (inactive) | 114% (inactive) | 94.7% (inactive) | -2.71% (inactive) | 97.4% | 94.7% | -0.79% (inactive) | -2.9% (inactive)
3 | COCCn1c(SCC(=O)Nc2cccc(OC)c2)nnc1-c1ccc(Cl)cc1 | 98.5% | 71.5% (inactive) | 98.5% (inactive) | 97% (inactive) | 84.1% (inactive) | -5.18% (inactive) | 89.3% | 84.1% | -6.4% (inactive) | 0.98% (inactive)
4 | COCCNc1oc(-c2ccc(C)cc2)nc1C#N | 102% | 81% (inactive) | 102% (inactive) | 113% (inactive) | 85.9% (inactive) | 8.44% (inactive) | 77.5% | 85.9% | -4.46% (inactive) | 3.33% (inactive)
5 | Cc1ccnc(NC(=O)CCC(=O)N(CC(=O)NC(C)(C)C)C2CCCC2)c1 | 108% | 99.5% (inactive) | 108% (inactive) | 92.7% (inactive) | 93.2% (inactive) | 0.62% (inactive) | 92.6% | 93.2% | -4.94% (inactive) | 5.56% (inactive)
6 | CCN1CCN(S(=O)(=O)Cc2ccccc2)CC1 | 116% | 114% (inactive) | 116% (inactive) | 105% (inactive) | 91.4% (inactive) | -0.695% (inactive) | 92.1% | 91.4% | 1.62% (inactive) | 12.9% (inactive)
7 | COc1cccc(Oc2ccc(N)cn2)c1 | 87% | 106% (inactive) | 87% (inactive) | 109% (inactive) | 88.1% (inactive) | 3.66% (inactive) | 84.4% | 88.1% | -2.37% (inactive) | -4.43% (inactive)
8 | Nc1sccc1C(=O)c1ccc(Cl)cc1 | 100% | 85% (inactive) | 100% (inactive) | 82.9% (inactive) | 90.2% (inactive) | 4.88% (inactive) | 85.3% | 90.2% | 0% (inactive) | -4.17% (inactive)
9 | Cc1cc(C)n(CC(=O)n2c3c(c4ccccc42)CCCC3)n1 | 116% | 117% (inactive) | 116% (inactive) | 75.3% (inactive) | 74.4% (inactive) | -6.97% (inactive) | 81.4% | 74.4% | -5.53% (inactive) | 3.77% (inactive)
10 | CC(C)Cc1nc(S(=O)(=O)c2ccc(Cl)cc2)c(N2CCOCC2)o1 | 128% | 94.5% (inactive) | 128% (inactive) | 87.8% (inactive) | 90.7% (inactive) | 0.63% (inactive) | 90.1% | 90.7% | -5.06% (inactive) | 1.75% (inactive)
11 | CCN1C(=O)Cc2cc(S(=O)(=O)N3CCOCC3)ccc21 | 105% | 110% (inactive) | 105% (inactive) | 96.1% (inactive) | 98% (inactive) | -2.08% (inactive) | 100% | 98% | -6.4% (inactive) | -0.63% (inactive)
12 | Cc1ccc(C)c(S(=O)(=O)NCc2cccnc2)c1 | 92% | 87.5% (inactive) | 92% (inactive) | 108% (inactive) | 92.8% (inactive) | 1.22% (inactive) | 91.5% | 92.8% | -5.33% (inactive) | -6.19% (inactive)
13 | C/C=C/c1ccc(OCCn2cncn2)c(OC)c1 | 98.5% | 126% (inactive) | 98.5% (inactive) | 95.6% (inactive) | 89.8% (inactive) | 1.09% (inactive) | 88.7% | 89.8% | 0.14% (inactive) | 0.66% (inactive)
14 | COC(=O)c1ccc(-c2sc3nc(N4CCOCC4)c4c(c3c2N)CCCC4)o1 | 108% | 104% (inactive) | 108% (inactive) | 74.4% (inactive) | 91% (inactive) | -1.13% (inactive) | 92.2% | 91% | -4% (inactive) | 27.3% (inactive)
